Each block holds one compound with its values, some of them ahead of it. The source made the active and inactive calls. No cut-off for these calls is given here.
Columns and labels:
Rattus norvegicus [1] = assay: The concentration yielding a half maximal decrease of the DOPA was determined in rat brain hemispheres; inactive at 50 umol/kg; type: functional, organism-based
How it was run: (§1)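 Reserpine-pretreated (5 mg/kg sc, 18 h) male Sprague-Dawley rats, 200–300 g; compounds in saline given sc. DOPA and 5-HTP in limbic system, striatum and hemispheres measured by HPLC with electrochemical detection. Dose–response curves of 4–6 doses (n = 4) per area, fitted to variable-slope sigmoid on log data to give ED50.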

Rattus norvegicus [2] = assay: The concentration yielding a half maximal decrease of the 5-HTP was determined in rat brain striatum; inactive at 50 umol/kg; type: functional, organism-based; how it was run: as §1
Rattus norvegicus [3] = assay: The concentration yielding a half maximal decrease of the 5-HTP was determined in rat limbic system; inactive at 50 umol/kg; type: functional, organism-based; how it was run: as §1
Rattus norvegicus [4] = assay: The concentration yielding a half maximal decrease of the DOPA was determined in rat brain striatum; inactive at 50 umol/kg; type: functional, organism-based
D(2) dopamine receptor = D(2) dopamine receptor (Rattus norvegicus, UniProt P61169); assay: Displacement of the radioligand [3H]spiperone from D2 receptor
D(2) dopamine receptor, sequence (P61169 whole entry): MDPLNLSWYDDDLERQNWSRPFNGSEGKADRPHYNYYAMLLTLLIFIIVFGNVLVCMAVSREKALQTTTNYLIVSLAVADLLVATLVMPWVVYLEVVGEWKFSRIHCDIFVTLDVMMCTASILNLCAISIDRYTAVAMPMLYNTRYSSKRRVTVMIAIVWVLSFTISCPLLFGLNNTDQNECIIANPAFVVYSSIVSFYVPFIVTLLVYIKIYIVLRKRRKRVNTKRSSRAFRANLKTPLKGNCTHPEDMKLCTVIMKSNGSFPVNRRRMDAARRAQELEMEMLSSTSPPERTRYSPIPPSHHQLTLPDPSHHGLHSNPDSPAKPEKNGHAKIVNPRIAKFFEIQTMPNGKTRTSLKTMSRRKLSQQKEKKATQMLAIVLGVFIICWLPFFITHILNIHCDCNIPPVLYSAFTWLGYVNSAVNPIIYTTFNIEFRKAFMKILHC
How it was run: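 Rat striatal membranes in 50 mM potassium phosphate buffer, incubated with 0.5 nM [3H]spiperone (3 mg tissue) 10 min at 37 °C. Nonspecific binding defined with 10 μM 6,7-ADTN. IC50 converted to Ki by Cheng–Prusoff; 3–7 experiments, each concentration in triplicate.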

Rattus norvegicus [5] = assay: The concentration yielding a half maximal decrease of the 5-HTP was determined in rat brain hemispheres; inactive at 50 umol/kg; type: functional, organism-based; how it was run: as §1
[6] = target: T1, 5-hydroxytryptamine receptor 1A (Rattus norvegicus, UniProt P19327); assay: Displacement of the radioligand [3H]8-OH-DPAT from 5-hydroxytryptamine 1A receptor
T1 sequence (P19327 whole entry): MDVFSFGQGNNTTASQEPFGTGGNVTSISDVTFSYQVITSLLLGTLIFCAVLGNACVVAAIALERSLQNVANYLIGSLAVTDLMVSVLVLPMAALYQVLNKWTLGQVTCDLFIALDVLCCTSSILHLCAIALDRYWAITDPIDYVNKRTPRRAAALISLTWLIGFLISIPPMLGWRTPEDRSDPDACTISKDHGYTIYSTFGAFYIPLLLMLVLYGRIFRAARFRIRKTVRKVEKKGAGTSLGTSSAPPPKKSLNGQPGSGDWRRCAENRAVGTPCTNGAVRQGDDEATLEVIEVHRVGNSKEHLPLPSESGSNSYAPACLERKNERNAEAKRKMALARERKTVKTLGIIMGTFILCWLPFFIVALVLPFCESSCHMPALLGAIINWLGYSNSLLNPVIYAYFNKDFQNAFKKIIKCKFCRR
How it was run: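 Rat whole brain minus brain stem and cerebellum, washed membranes in 50 mM Tris pH 8.0 with 120 mM NaCl, 4 mM CaCl2, 4 mM MgCl2, 10 μM pargyline. Nonspecific with 10 μM 5-HT. IC50 by semilog linear regression, Ki via Cheng–Prusoff; 3–7 experiments, triplicates.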

Rattus norvegicus [7] = assay: Motor activity was measured by motility testing on injecting the compound subcutaneously into rats at the dose of 0.02 umol/kg (1a) and 3.5 umol/kg (1b)
Rattus norvegicus [8] = assay: The concentration yielding a half maximal decrease of the DOPA was determined in rat limbic system; inactive at 50 umol/kg; type: functional, organism-based
Rattus norvegicus [9] = species: Rattus norvegicus; assay: The concentration yielding a half maximal decrease of the 5-HTP was determined in rat brain striatum.; type: functional
Rattus norvegicus [10] = species: Rattus norvegicus; assay: Log concentration to inhibit 5-HTP accumulation was determined in rat brain hemispheres; type: functional; how it was run: as §1
Rattus norvegicus [11] = assay: The concentration yielding a half maximal decrease of the DOPA was determined in rat brain hemispheres; Inactive at 50 umol/kg; type: functional, organism-based; how it was run: as §1
Rattus norvegicus [12] = species: Rattus norvegicus; assay: The concentration yielding a half maximal decrease of the 5-HTP was determined in rat brain hemispheres.; type: functional
Rattus norvegicus [13] = species: Rattus norvegicus; assay: Log concentration to inhibit DOPA accumulation was determined in rat brain striatum; type: functional; how it was run: as §1
Rattus norvegicus [14] = species: Rattus norvegicus; assay: Log concentration to inhibit 5-HTP accumulation was determined in rat limbic system; type: functional; how it was run: as §1
Rattus norvegicus [15] = species: Rattus norvegicus; assay: Log concentration to inhibit DOPA accumulation was determined in rat limbic system; type: functional; how it was run: as §1
Rattus norvegicus [16] = species: Rattus norvegicus; assay: The concentration yielding a half maximal decrease of the DOPA was determined in rat brain striatum.; type: functional
Rattus norvegicus [17] = assay: Motor activity was measured by motility testing on injecting the compound subcutaneously into rats at the dose of 12.5 umol/kg; type: functional
How it was run: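 Rats given reserpine 5 mg/kg sc 18 h beforehand, then test compound sc in neck (n = 4). Placed singly in photocell motility meters straight after dosing; counts recorded for 30 min, gross behaviour observed throughout. Value as counts/30 min with SEM.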

Rattus norvegicus [18] = species: Rattus norvegicus; assay: The concentration yielding a half maximal decrease of the DOPA was determined in rat limbic system.; type: functional
Rattus norvegicus [19] = species: Rattus norvegicus; assay: Log concentration to inhibit 5-HTP accumulation was determined in rat brain striatum; type: functional; how it was run: as §1
Rattus norvegicus [20] = species: Rattus norvegicus; assay: The concentration yielding a half maximal decrease of the 5-HTP was determined in rat limbic system.; type: functional
Rattus norvegicus [21] = assay: The concentration yielding a half maximal decrease of the DOPA was determined in rat limbic system; Partial response at 50 umol/kg; type: functional, organism-based
Rattus norvegicus [22] = assay: The concentration yielding a half maximal decrease of the 5-HTP was determined in rat brain hemispheres; Partial response at 50 umol/kg; type: functional, organism-based; how it was run: as §1
Rattus norvegicus [23] = assay: The concentration yielding a half maximal decrease of the DOPA was determined in rat brain striatum; Partial response at 50 umol/kg; type: functional, organism-based
Rattus norvegicus [24] = assay: The concentration yielding a half maximal decrease of the DOPA was determined in rat brain striatum; Partial response 50 umol/kg; type: functional, organism-based
Rattus norvegicus [25] = assay: The concentration yielding a half maximal decrease of the DOPA was determined in rat limbic system; Partial response 50 umol/kg; type: functional, organism-based
Rattus norvegicus [26] = species: Rattus norvegicus; assay: The concentration yielding a half maximal decrease of the DOPA was determined in rat brain striatum; type: functional; how it was run: as §1
Rattus norvegicus [27] = species: Rattus norvegicus; assay: The concentration yielding a half maximal decrease of the 5-HTP was determined in rat brain striatum; type: functional; how it was run: as §1
Rattus norvegicus [28] = species: Rattus norvegicus; assay: The concentration yielding a half maximal decrease of the 5-HTP was determined in rat limbic system; type: functional; how it was run: as §1
Rattus norvegicus [29] = species: Rattus norvegicus; assay: The concentration yielding a half maximal decrease of the 5-HTP was determined in rat brain hemispheres; type: functional; how it was run: as §1
Rattus norvegicus [30] = species: Rattus norvegicus; assay: The concentration yielding a half maximal decrease of the DOPA was determined in rat limbic system; type: functional
Rattus norvegicus [31] = assay: The concentration yielding a half maximal decrease of the DOPA was determined in rat brain hemispheres; inactive at 12.5 umol/kg; type: functional, organism-based; how it was run: as §1
Rattus norvegicus [32] = assay: The concentration yielding a half maximal decrease of the DOPA was determined in rat brain hemispheres; Inactive at 3.1 umol/kg; type: functional, organism-based; how it was run: as §1
Rattus norvegicus [33] = assay: The concentration yielding a half maximal decrease of the DOPA was determined in rat brain striatum; Inactive at 3.1 umol/kg; type: functional, organism-based

SMILES: CCCN(CCC)C1CCc2ccc3c(C=O)c[nH]c3c2C1 (centres undefined)
ED50 (Rattus norvegicus [1]): inactive | ED50 (Rattus norvegicus [2]): inactive | ED50 (Rattus norvegicus [3]): inactive | ED50 (Rattus norvegicus [4]): inactive | Ki (D(2) dopamine receptor): > 16000 nM | ED50 (Rattus norvegicus [5]): inactive | Ki [6]: 6720 nM | Counts/30 min (Rattus norvegicus [7]): 7 | ED50 (Rattus norvegicus [8]): inactive

SMILES: CCCN(CCC)[C@H]1CCc2ccc3[nH]cc(C#N)c3c2C1
ED50 (Rattus norvegicus [9]): 0.089 µmol/kg | pED50 (Rattus norvegicus [10]): 6.81 | ED50 (Rattus norvegicus [11]): inactive | ED50 (Rattus norvegicus [12]): 0.15 µmol/kg | Ki (D(2) dopamine receptor): 8020 nM | pED50 (Rattus norvegicus [13]): 4.29 | pED50 (Rattus norvegicus [14]): 7.93 | pED50 (Rattus norvegicus [15]): 4.37 | Ki [6]: 2.9 nM | ED50 (Rattus norvegicus [16]): 52 µmol/kg | Activity (Rattus norvegicus [17]): 300 Counts 30min-1 | ED50 (Rattus norvegicus [18]): 42 µmol/kg | pED50 (Rattus norvegicus [19]): 7.05 | ED50 (Rattus norvegicus [20]): 0.12 µmol/kg

SMILES: CCCN(CCC)C1CCc2ccc3cc[nH]c3c2C1 (centres undefined)
ED50 (Rattus norvegicus [1]): inactive | ED50 (Rattus norvegicus [2]): inactive | ED50 (Rattus norvegicus [3]): inactive | Ki (D(2) dopamine receptor): 145 nM | ED50 (Rattus norvegicus [21]): Weak activity | Ki [6]: 220 nM | ED50 (Rattus norvegicus [22]): Weak activity | Activity (Rattus norvegicus [17]): 119 Counts 30min-1 | ED50 (Rattus norvegicus [23]): Weak activity

SMILES: CCCN(CCC)C1CCc2ccc3[nH]cc(CC(F)(F)F)c3c2C1 (centres undefined)
ED50 (Rattus norvegicus [1]): inactive | ED50 (Rattus norvegicus [2]): inactive | ED50 (Rattus norvegicus [3]): inactive | ED50 (Rattus norvegicus [24]): Weak activity | Ki (D(2) dopamine receptor): 796 nM | ED50 (Rattus norvegicus [5]): inactive | Ki [6]: 182 nM | Activity (Rattus norvegicus [17]): 10 Counts 30min-1 | ED50 (Rattus norvegicus [8]): inactive

SMILES: CCCN(CCC)C1CCc2ccc3c(c2C1)NCC3 (centres undefined)
ED50 (Rattus norvegicus [1]): inactive | ED50 (Rattus norvegicus [2]): inactive | ED50 (Rattus norvegicus [3]): inactive | ED50 (Rattus norvegicus [24]): Weak activity | Ki (D(2) dopamine receptor): 650 nM | ED50 (Rattus norvegicus [5]): inactive | Ki [6]: 410 nM | ED50 (Rattus norvegicus [25]): Weak activity

SMILES: CCCN(CCC)[C@@H]1CCc2ccc3[nH]ccc3c2C1
Activity (Rattus norvegicus [17]): 82 Counts 30min-1

SMILES: CCCN(CCC)C1CCc2cc3c(C=O)c[nH]c3cc2C1 (centres undefined)
ED50 (Rattus norvegicus [26]): 16.7 µmol/kg | ED50 (Rattus norvegicus [1]): inactive | pED50 (Rattus norvegicus [10]): 4.87 | Ki (D(2) dopamine receptor): 700 nM | ED50 (Rattus norvegicus [27]): 18 µmol/kg | pED50 (Rattus norvegicus [14]): 4.88 | ED50 (Rattus norvegicus [28]): 13 µmol/kg | ED50 (Rattus norvegicus [29]): 14 µmol/kg | pED50 (Rattus norvegicus [15]): 4.78 | Ki [6]: 4720 nM | ED50 (Rattus norvegicus [30]): 27.8 µmol/kg | Counts/30 min (Rattus norvegicus [7]): 172 | pED50 (Rattus norvegicus [19]): 4.74

SMILES: CCCN(CCC)C1CCc2ccc3[nH]cc(C=O)c3c2C1 (centres undefined)
ED50 (Rattus norvegicus [26]): 3.3 µmol/kg | pED50 (Rattus norvegicus [10]): 6.88 | pED50 (Rattus norvegicus [13]): 5.48 | ED50 (Rattus norvegicus [31]): inactive | pED50 (Rattus norvegicus [14]): 6.95 | ED50 (Rattus norvegicus [28]): 0.11 µmol/kg | ED50 (Rattus norvegicus [29]): 0.13 µmol/kg | pED50 (Rattus norvegicus [15]): 6.52 | ED50 (Rattus norvegicus [30]): 0.3 µmol/kg | Counts/30 min (Rattus norvegicus [7]): 231 | pED50 (Rattus norvegicus [19]): 7.18

SMILES: CCCN(CCC)[C@@H]1CCc2ccc3[nH]cc(C#N)c3c2C1
ED50 (Rattus norvegicus [9]): 0.036 µmol/kg | ED50 (Rattus norvegicus [32]): inactive | pED50 (Rattus norvegicus [10]): 6.85 | ED50 (Rattus norvegicus [12]): 0.14 µmol/kg | Ki (D(2) dopamine receptor): 419 nM | pED50 (Rattus norvegicus [14]): 7.03 | pED50 (Rattus norvegicus [15]): 5.78 | Ki [6]: 2.7 nM | ED50 (Rattus norvegicus [33]): inactive | ED50 (Rattus norvegicus [18]): 1.65 µmol/kg | pED50 (Rattus norvegicus [19]): 7.44 | ED50 (Rattus norvegicus [20]): 0.092 µmol/kg

SMILES: CCCN(CCC)C1CCc2ccc3[nH]ccc3c2C1 (centres undefined)
Activity (Rattus norvegicus [17]): 177 Counts 30min-1

SMILES: CCCN(CCC)[C@H]1CCc2ccc3[nH]ccc3c2C1
Activity (Rattus norvegicus [17]): 29 Counts 30min-1

SMILES: CCCN(CCC)C1CCc2ccc3c(CC(F)(F)F)c[nH]c3c2C1 (centres undefined)
ED50 (Rattus norvegicus [1]): inactive | ED50 (Rattus norvegicus [2]): inactive | ED50 (Rattus norvegicus [3]): inactive | ED50 (Rattus norvegicus [4]): inactive | Ki (D(2) dopamine receptor): 2330 nM | ED50 (Rattus norvegicus [5]): inactive | Activity (Rattus norvegicus [17]): 74 Counts 30min-1 | ED50 (Rattus norvegicus [8]): inactive

Ki (D(2) dopamine receptor): > 16000 nM | Ki [6]: 550 nM
SMILES: CCCN(CCC)C1CCc2ccc3c(c2C1)N(C=O)CC3 (centres undefined)
ED50 (Rattus norvegicus [1]): inactive | ED50 (Rattus norvegicus [2]): inactive | ED50 (Rattus norvegicus [3]): inactive | ED50 (Rattus norvegicus [24]): Weak activity | ED50 (Rattus norvegicus [5]): inactive | ED50 (Rattus norvegicus [25]): Weak activity

Source: ChEMBL document CHEMBL1127349, “6,7,8,9-Tetrahydro-N,N-di-n-propyl-3H-benzindol-8-amines. Derivatives as potent and orally active serotonin 5-HT1A receptor agonists” (J Med Chem, 1994)
